pKi: −log10 of the molar value. Calls of active or inactive are those of the source. No cut-off for these calls is given here.
Legend:
[1] = molecular target: GABA-A receptor; anion channel; assay: Inhibition of [3H]-Ro- 15-1788 binding to GABA-A benzodiazepine receptor of bovine brain membranes; format: cell membranes, Bos taurus
How it was run: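 Bovine cerebral cortex membranes, freeze–thawed and washed in 50 mM Tris-citrate pH 7.4; competition against [3H]Ro 15-1788 by filtration. […] Ki as mean ± SEM of three determinations.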

[2] = system: Mus musculus; assay: Antagonistic effect against PTZ (80 mg/kg, sc) convulsant action in mice; format: functional
[3] = system: Mus musculus; assay: Convulsant effect in mice following subconvulsant PTZ(40 mg/kg, sc) dose, ineffective to 250 mg/kg; format: functional, organism-based; parameters: dose 250 mg/kg
[4] = system: Mus musculus; assay: Antagonistic effect against the anticonvulsant Diazepam (2.5 mg/kg, ip) effect in mice after PTZ (80mg/kg, sc) dose, ineffective to 250 mg/kg; format: functional, organism-based; parameters: dose 250 mg/kg
[5] = molecular target: GABA-A receptor; anion channel (Bos taurus) (UniProt P10063+P08220+P20237+P08219+P10064+P22300); details: Brain membranes, at 0.5 µM
[6] = system: Mus musculus; assay: Antagonistic effect against PTZ (80 mg/kg, sc) convulsant action in mice (ineffective); format: functional, organism-based
How it was run: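 Groups of 10 mice received graded ip doses (up to 250 mg/kg), suspended in 20% dilute Emulphor (1:1 w/w with ethanol)–80% saline, or vehicle alone. PTZ 80 mg/kg sc followed 30 min later. ED50 was the dose protecting 50% of mice from convulsions. Values are means of at least three determinations.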

[7] = system: Mus musculus; assay: Convulsant effect in mice following subconvulsant PTZ(40 mg/kg, sc) dose; format: functional
How it was run: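 Groups of 10 mice were given graded ip doses (up to 250 mg/kg) in 20% dilute Emulphor–80% saline, or vehicle alone. A subconvulsant dose of PTZ (40 mg/kg sc) followed 30 min later. ED50 was the dose inducing convulsions in 50% of mice. Values are means of at least three determinations.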

[8] = system: Mus musculus; assay: Antagonistic effect against the anticonvulsant Diazepam (2.5 mg/kg, ip) effect in mice after PTZ (80 mg/kg, sc) dose; format: functional

Row | Structure (SMILES) | pKi [1] | ED50 [2] | Proconvulsant action [3] | Clonazepam [5] | other results
1 | CN(NC(=O)C(=O)c1c[nH]c2ccc([N+](=O)[O-])cc12)c1ccccc1 | 5.62 | 25 mg/kg | inactive | 53% | Diazepam antagonism [4]: inactive
2 | Cn1cc(C(=O)C(=O)NNc2ccc([N+](=O)[O-])cc2)c2ccccc21 | 6.34 | – | – | – | –
3 | CN1C(=O)CN=C(c2ccccc2)c2cc(Cl)ccc21 [DIAZEPAM] | – | 0.4 mg/kg | – | – | –
4 | O=C(NNc1ccc(O)cc1)C(=O)c1c[nH]c2ccccc12 | 5.47 | – | – | – | –
5 | O=C(NNc1ccc(Cl)cc1)C(=O)c1c[nH]c2ccccc12 | 7.21 | 25 mg/kg | inactive | 16% | Diazepam antagonism [4]: inactive
6 | Cc1ccc(NNC(=O)C(=O)c2c[nH]c3ccccc23)cc1 | 6.54 | – | – | 9% | –
7 | O=C(NNc1ccc(F)cc1)C(=O)c1c[nH]c2ccccc12 | 7.24 | 60 mg/kg | inactive | 18% | Diazepam antagonism [4]: inactive
8 | COC(=O)c1cc2c(cn1)[nH]c1ccccc12 [BETA-CCM] | – | – | – | – | ED50 [6]: inactive; Proconvulsant action [7]: 19.4; Diazepam antagonism [8]: 0.02
9 | CCOC(=O)c1ncn2c1CN(C)C(=O)c1cc(F)ccc1-2 [FLUMAZENIL] | – | – | inactive | – | Diazepam antagonism [8]: 0.3
10 | O=C(NNc1ccccc1)C(=O)c1c[nH]c2ccccc12 | 6.69 | – | – | 20% | –
11 | COc1ccc(NNC(=O)C(=O)c2c[nH]c3ccccc23)cc1 | 6.37 | – | – | 17% | –
12 | Cc1cccc(NNC(=O)C(=O)c2c[nH]c3ccccc23)c1 | 6.29 | – | – | 20% | –
13 | Cn1cc(C(=O)C(=O)NNc2ccccc2)c2ccccc21 | 5.92 | – | – | – | –
14 | O=C(NNc1ccc([N+](=O)[O-])cc1)C(=O)c1c[nH]c2ccccc12 | 7.96 | 10 mg/kg | inactive | 20% | Diazepam antagonism [4]: inactive
15 | O=C1CN=C(c2ccccc2Cl)c2cc([N+](=O)[O-])ccc2N1 | – | – | – | 100% | –

Reference: ChEMBL document CHEMBL1131119, “N'-Phenylindol-3-ylglyoxylohydrazide derivatives: synthesis, structure-activity relationships, molecular modeling studies, and pharmacological action on brain benzodiazepine receptors” (J Med Chem, 1998)
